Measurements reported in publication PMC4090259 (Stem cell research, 2014).
Where two headings read alike, the source gives them in different places.

Columns and labels:
[1] = test system: various cancer cell lines; details: literature values for various cancer cell lines; ref Chauffert & Dimanche-Boitrel 1998; Lee et al. 2008; Meli et al. 2012; cited from earlier work
[2] = test system: ReNcell CX neural progenitor cell line; details: cited from earlier work
[3] = test system: ReNcell VM differentiated progeny (astrocytic phenotype); format: cell-based, human
ReNcell VM cells [4] = test: Cytotoxicity in 2D ReNcell VM cultures, 96-well plate format; format: cell-based; details: Homo sapiens
Outline: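 Human neural stem cells seeded at 5,000 cells/well and left to attach for at least 5 h. Doses made by 4-fold serial dilution from the highest dose, each holding 0.5% DMSO vehicle. Viability read by MTT: 2.5 mg/ml MTT solution added, 3 h under culture conditions, supernatant removed, formazan dissolved in DMSO, absorbance at 590 nm with 690 nm reference.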

ReNcell VM cells [5] = format: cell-based, human
Hep3B = details: when P450 metabolism was absent; ref Lee et al. 2008; cited from earlier work

O=c1[nH]cc(F)c(=O)[nH]1 [5-Fluorouracil, 5-fluorouracil]
IC50 [1]: 1 to 85 µM
effect on proliferation and viability ([2]; non-differentiated, 2D well plate, after 24 h of incubation with the drug, ref Breier et al. 2008a): inhibited proliferation without affecting viability

C[C@@H]1C[C@H]2[C@@H]3CCC4=CC(=O)C=C[C@]4(C)[C@@]3(F)[C@@H](O)C[C@]2(C)[C@@]1(O)C(=O)CO [Dexamethasone, dexamethasone]
IC50 ([3]; Homo sapiens, ReNcell VM): 60 µM
IC50 (ReNcell VM cells [4]): 215 µM
effect on viability ([2]; concentrations of up to 100 μM, ref Breier et al. 2008b): negligible effect on viability
IC50 (ReNcell VM cells [5]; Homo sapiens, ReNcell VM): 2000 µM

CC(=O)Nc1ccc(O)cc1 [Acetaminophen, acetaminophen]
viability of the cells below the hepatotoxic range of concentrations ([3]; differentiated progeny, concentrations below ~0.2 – 1 mM): remains unaffected
IC50 (ReNcell VM cells [4]): 1760 µM
toxicity (Hep3B): non-toxic
IC50 (ReNcell VM cells [5]; Homo sapiens, ReNcell VM): 2400 µM
viability of the cells below the hepatotoxic range of concentrations (ReNcell VM cells [5]; hNSC line, concentrations below ~0.2 – 1 mM): remains unaffected

[Cl][Cd][Cl] [CdCl, cadmium chloride hydrate]
IC50 (ReNcell VM cells [5]; Non-differentiated, 3D alginate microarray, 24 h exposure + 48 h in medium): 7.36 µM
